Values without a mark were called inactive. Results filed as inconclusive are left out. The source made the active and inactive calls.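 How the source made its calls, unless noted: active means inhibition over a set limit, the all-compound mean plus 3 SD, in both replicate runs; inconclusive means over that limit in just one replicate run; inactive means at or under that limit in both runs.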

Assay [1] can be described thus: S. cerevisiae growth inhibition in permissive medium (OD615), pilot counter-assay for S. cerevisiae lifespan shortening project, permissive growth control (AID 705;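 active means growth inhibition above 25% in both replicates, a cutoff set 3 SD above the mean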). Conditions: OD615, 24 h, at 10 µM, hits give high values. The method in brief: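 Test system: Saccharomyces cerevisiae strain carrying genetically modified DeaD replicative-lifespan system; buffer or medium: SC raffinose/galactose permissive medium; dosing: one dose 10 µM, DMSO 0.25% final; times: 24 h exposure, 30 °C; measured by: OD at 615 nm; read-out basis: growth inhibition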

Assay [2] in a line: S. cerevisiae growth inhibition in restrictive medium, OD615, pilot screen, restrictive growth control, yeast lifespan reduction project (AID 706;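 active means growth inhibition above a set limit, 3 SD over mean compound inhibition, in both replicates, cut at about 43% in these data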;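 further: modified DeaD lifespan yeast strain shifted to restrictive glucose medium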). Conditions: OD615, 48 h, at 10 µM, hits give high values. The method in brief:
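material = engineered S. cerevisiae DeaD strain | buffer or medium = glucose-based CSMM-D restrictive medium | dosing = one concentration, 10 µM final, 0.25% DMSO | schedule = 4 h pre-growth plus 48 h compound exposure, 30 °C | detection = OD615 absorbance reading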

A short description of assay [3]: doxorubicin toxicity protection in MRP-1 cells – H69AR cells, CellTiter-Glo, duplicate, MRP-1 activator project, pilot screen (AID 807;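 active means viability increase at or above a cutoff of the median across tested compounds plus 3 SD, cut at about 8.5% in these data, passing the limit was not always enough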;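 further: compound pretreatment 18-22 h then 72 h combined with doxorubicin; 0% = doxorubicin alone and 100% = vehicle without doxorubicin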). Particulars: H69AR viability with doxorubicin, CellTiter-Glo luminescence; at 10 µM; hits give high values. A general note: ATP-based viability assays read luminescence as a measure of living cells.
Assay [4] in a line: viability of HCT116 without oncogenic beta-catenin – human colon tumor cells, pilot screen (AID 823;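 active means cell viability at or below a set limit in both duplicate runs, the limit being the all-compound median minus 4 SD, cut at about 23% in these data, passing the limit was not always enough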;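 further: 0% = wells killed by 20 µM Hyamine and 100% = untreated DMSO cell wells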). Particulars: HCT116 beta-catenin knockout viability, CellTiter-Glo, 60 h; at 10 µM; hits give low values.
Assay [5] is described as follows: viability of PTEN-null HCT116 cells – cell-based, HCT116 clonal line, CellTiter-Glo, pilot screen (AID 824;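 active means viability at or below 27.92% in each of two runs, the all-compound median minus 4 SD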;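 further: 0% = 20 µM Hyamine control and 100% = vehicle cell control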). Conditions: HCT116 PTEN-deleted viability, 60 h, at 10 µM, hits give low values.
The nature of assay [6]: RAM pathway blockade in budding yeast – dse1pr::URA3 reporter, 5-FOA selection, pilot screen (AID 869).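 Further: 0% = DMSO wells with no growth and 100% = 10 µM 1-NA-PP1 with full growth; RAM network block rescues cells from 5-FOA so hits raise OD615 growth.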 Particulars: S. cerevisiae dse1pr::URA3 5-FOA growth, OD615, 2 d; at 10 µM; hits give high values; strain carries analog-sensitive mutant Cbk1 kinase.
Assay [7] in a line: RAM signaling pathway blockade in yeast – S. cerevisiae, Pdr1DBD-CYC8 efflux-inhibited sensitized strain, primary screen (AID 1298;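 active means RAM network inhibition above 8.4% in each of two replicates, 3 SD over the compound average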;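 further: 0% = DMSO untreated cells without growth and 100% = 10 µM 1-NA-PP1 full growth; higher means more yeast growth rescued from 5-FOA killing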). Conditions: S. cerevisiae cbk1-as DSE1-URA3 strain, 5-FOA growth OD615, 2 d; at 50 µM; hits give high values.

A word on the viability: it is a read-out of living cells in per cent, often relative to untreated cells. One may read the inhibition as the relative decrease from the control value, in per cent. Regarding `O=C(Cn1cc2c(n1)CCCCC2)NC1CCN(Cc2ccccc2)CC1`, the growth inhibition in assay [1] is -6.81%; in assay [2], 2.45%. Further, in assay [3], the viability increase was -1.57%. Besides, the viability in assay [4] is 86.5%; in assay [5], 83.4%. Besides, the inhibition in assay [6] is 2.21%. The RAM network inhibition in assay [7] is 7.63%.
Take `CCc1cccc(Nc2cc(C)nc3nc(C)nn23)c1`: the growth inhibition in assay [1] was -14.3%; in assay [2] it was -3.76%. The viability increase in assay [3] was -3.25%. For the same molecule, the viability is 96.7% in assay [4] and 88.3% in assay [5]. For the same molecule, the inhibition in assay [6] is 2.72%. Moreover, the RAM network inhibition in assay [7] was 2.83%.
`c1ccc(-c2csc3ncn4cnnc4c23)cc1`: the growth inhibition was -7.59% in assay [1] and 2.29% in assay [2]. Besides, the viability increase in assay [3] is -1.06%. Besides, the viability in assay [4] is 97.8%; in assay [5], 91.4%. Besides, the inhibition in assay [6] is 1.15%. Also, in assay [7], the RAM network inhibition is 2.91%.
As to `Cc1ccc(CC(CC(=O)O)C(=O)NC2CCCCC2)cc1` (stereo not drawn), the values for the growth inhibition in assay [1] and in assay [2] were -8.33% and -0.295%, respectively. The viability increase in assay [3] is -0.76%. Besides, the values for the viability in assay [4] and in assay [5] were 101% and 99.2%, respectively. In assay [6], the inhibition is 2.5%. Further, in assay [7], the RAM network inhibition was 3.83%.
On to `Cc1ccc2oc(=O)c3cnn(CC(=O)N(CCCN4CCOCC4)Cc4ccco4)c3c2c1`, for which the growth inhibition in assay [1] is -16.5%; in assay [2], -28.7%. Besides, the viability increase in assay [3] is -3.59%. In addition, the viability in assay [4] was 93.2%; in assay [5], 87.9%. Also, the inhibition in assay [6] is 1.55%. Also, the RAM network inhibition in assay [7] was 3.73%.
Consider `CCc1cc(Br)ccc1N1C(=O)C2CC=CCC2C1=O` (stereo not drawn), for which the growth inhibition in assay [1] is -6.14%; in assay [2], -7.71%. Also, in assay [3], the viability increase was 0.19%. Besides, the viability in assay [4] was 86.5%; in assay [5] it was 94.9%. The inhibition in assay [6] was 1.2%. Moreover, in assay [7], the RAM network inhibition is 0.4%.
Take `CC(=O)Nc1ccccc1NC(=O)C(F)(F)F`: the results for the growth inhibition in assay [1] and in assay [2] were -14.2% and -5%, respectively. Also, the viability increase in assay [3] is -1.16%. Further, the figures for the viability in assay [4] and in assay [5] were 101% and 108%, respectively. Also, the inhibition in assay [6] was 1.51%. The RAM network inhibition in assay [7] was 0.88%.
As for `COc1ccc(C(C(=O)NC2CCCC2)N2CCc3ccccc32)cc1` (stereo not drawn), the values for the growth inhibition in assay [1] and in assay [2] were -12.6% and -11.4%, respectively. Further, the viability increase in assay [3] is -3.02%. For the same molecule, the viability in assay [4] is 92.8%; in assay [5], 87.9%. Moreover, the inhibition in assay [6] was 1.26%. Also, the RAM network inhibition in assay [7] was 1.52%.
Turning to `Cc1ccc(CNC(=O)CN(C)S(=O)(=O)c2cccc3cccnc23)cc1`, the growth inhibition in assay [1] was -2.75%; in assay [2] it was 6.15%. Moreover, in assay [3], the viability increase is -1.21%. In addition, the viability in assay [4] was 99.4%; in assay [5], 92.9%. Besides, in assay [6], the inhibition was 2.25%. Also, in assay [7], the RAM network inhibition was -1.33%.
As to `O=C(O)[C@@H](c1ccccc1)N1Cc2ccccc2C1=O`, the values for the growth inhibition in assay [1] and in assay [2] were 2.66% and -13.5%, respectively. For the same molecule, the viability increase in assay [3] is -0.32%. The viability in assay [4] was 104%; in assay [5] it was 96.7%. Moreover, the inhibition in assay [6] is 1.13%. Moreover, the RAM network inhibition in assay [7] was 1.56%.
In the case of `CCCCn1c(C(C)NC(=O)CCC)nc2ccccc21` (stereo not drawn), the growth inhibition in assay [1] is -1.25%; in assay [2], -0.375%. Further, in assay [3], the viability increase is 1.35%. The values for the viability in assay [4] and in assay [5] were 86.2% and 91%, respectively. In assay [6], the inhibition is 0.88%. Besides, in assay [7], the RAM network inhibition is 7.23%.
For `O=C1CCC(=O)N1c1ccc(CSc2nc3ccccc3[nH]2)cc1`, the growth inhibition in assay [1] is -4.96%; in assay [2] it was -2.19%. For the same molecule, the viability increase in assay [3] is 0.79%. Besides, the viability in assay [4] is 104%; in assay [5], 92.9%. In addition, in assay [6], the inhibition is 1.06%. The RAM network inhibition in assay [7] is 2.24%.
For the molecule `CC(C)c1ccc(C2CC(=O)N3CN(C)CSC3=C2C#N)cc1` (stereo not drawn), the growth inhibition in assay [1] was 4.19%; in assay [2], 25%. Also, in assay [3], the viability increase was -4.3%. For the same molecule, the viability was 91.4% in assay [4] and 93.9% in assay [5]. Also, the inhibition in assay [6] was 1.75%. Also, the RAM network inhibition in assay [7] was -0.52%.
For the molecule `O=C(c1ccccc1)c1ccc2nc(N3CCCCC3)c3nncn3c2c1`, the growth inhibition was 12.4% in assay [1] and 57.7% (active) in assay [2]. The viability increase in assay [3] was -3.48%. For the same molecule, the viability in assay [4] was 45.4%; in assay [5], 56.4%. The inhibition in assay [6] is 2.53%. Moreover, the RAM network inhibition in assay [7] was 4.08%.
For `CCN(CC)CCCNC(=O)c1cc(-c2ccc(O)cc2)on1`, the figures for the growth inhibition in assay [1] and in assay [2] were -14.6% and 9.75%, respectively. In addition, the viability increase in assay [3] is -3.12%. In addition, the viability is 99.1% in assay [4] and 96.1% in assay [5]. The inhibition in assay [6] is 1.24%. Besides, the RAM network inhibition in assay [7] was 1.77%.
Take `CCCOC(=O)CSC1=C(C#N)C(c2ccccc2Cl)CC(=O)N1` (stereo not drawn): the results for the growth inhibition in assay [1] and in assay [2] were 1.49% and -25.7%, respectively. Also, the viability increase in assay [3] was -1.57%. In addition, the viability in assay [4] was 66.3%; in assay [5], 75.5%. Also, the inhibition in assay [6] is 1.75%. Also, in assay [7], the RAM network inhibition was 2.16%.
Take `O=C(c1cc(-c2ccc(O)cc2)on1)N1CCc2ccccc2C1`: the results for the growth inhibition in assay [1] and in assay [2] were -16.4% and 15.6%, respectively. In assay [3], the viability increase was -4.4%. Also, the viability in assay [4] is 93%; in assay [5], 91.1%. In addition, the inhibition in assay [6] was 0.875%. Further, in assay [7], the RAM network inhibition was -2.87%.
As for `CC(=O)c1ccc(NC(=O)C2CCCN2S(=O)(=O)c2ccc(F)cc2)cc1` (stereo not drawn), the figures for the growth inhibition in assay [1] and in assay [2] were -5.81% and 0.06%, respectively. The viability increase in assay [3] is 0.59%. Moreover, the viability was 98.5% in assay [4] and 96.2% in assay [5]. Further, the inhibition in assay [6] was 2.9%. Moreover, in assay [7], the RAM network inhibition is 1.64%.
Regarding `COc1ccc(-n2c(Cn3c(=O)sc4ccccc43)nnc2SCC(=O)N2CCCCC2)cc1`, the growth inhibition was 3.02% in assay [1] and 19.9% in assay [2]. Besides, the viability increase in assay [3] was -0.89%. Further, the viability in assay [4] is 99.6%; in assay [5], 96.5%. Moreover, the inhibition in assay [6] was 0.19%. Moreover, the RAM network inhibition in assay [7] is 6.13%.
For the molecule `Cc1ccc(-c2noc(CSc3nnnn3C3CCCCC3)n2)cc1`, the growth inhibition is -16.1% in assay [1] and -13.6% in assay [2]. Also, the viability increase in assay [3] is -1.39%. For the same molecule, the viability in assay [4] is 89.8%; in assay [5] it was 84%. Also, the inhibition in assay [6] is 0.525%. Also, the RAM network inhibition in assay [7] is 5.16%.
`COc1cccc(C(c2sc3ncnn3c2O)N2CC(C)OC(C)C2)c1` (stereo not drawn): the growth inhibition is 4.48% in assay [1] and -2.31% in assay [2]. Besides, the viability increase in assay [3] was 2.62%. The viability in assay [4] was 99.1%; in assay [5] it was 95.7%. In assay [6], the inhibition is 1.34%. For the same molecule, the RAM network inhibition in assay [7] was 2.05%.
`Cc1[nH]c2ccc(-c3n[nH]c(=S)n3C)cc2c1C`: the figures for the growth inhibition in assay [1] and in assay [2] were -4.45% and -17.6%, respectively. For the same molecule, the viability increase in assay [3] is 0.84%. Besides, the viability in assay [4] was 98.9%; in assay [5], 93.3%. The inhibition in assay [6] is 1.31%. Also, the RAM network inhibition in assay [7] is 0.57%.
Consider `CCOc1nonc1C(=N)/C(C(C)=O)=C(\C)O`, for which the results for the growth inhibition in assay [1] and in assay [2] were -12.6% and -12.1%, respectively. In assay [3], the viability increase was -1.06%. In addition, the viability in assay [4] was 104%; in assay [5], 98%. The inhibition in assay [6] was 1.42%. In addition, the RAM network inhibition in assay [7] was -0.48%.
Turning to `Clc1ccccc1C1CC(c2ccccc2)Nc2ncnn21` (stereo not drawn), the growth inhibition in assay [1] is -10.9%; in assay [2] it was -11.2%. The viability increase in assay [3] was -1.24%. In addition, the viability in assay [4] was 83.9%; in assay [5], 81.2%. Also, in assay [6], the inhibition was 2.05%. Besides, the RAM network inhibition in assay [7] is -0.69%.

The values above are taken from PubChem BioAssay.
